Assay results from different studies.
Lines come from different studies, so protocols differ.
Read-out: cell growth or viability

| Compound | cell line | technique | tested at | time | notes | endpoint | value |
| --- | --- | --- | --- | --- | --- | --- | --- |
| O=C(c1ccc(Oc2cccc(-c3ccccc3)c2)c([N+](=O)[O-])c1)C(Cl)Cl | NCI-H1650 | MTT | 2.5 µM | – | – | inhibition | 97.2% |
| COc1ccc(COC[C@@](O)(CNCc2ccccc2)[C@@H]2CC[C@@H](C)C[C@H]2OCc2ccc(OC)cc2)cc1 | A2780 | MTT | 10 µM | 72 h | – | inhibition | 98% |
| COc1nc(NCc2cn(-c3ccc(C(N)=O)cc3)nn2)nc(OC)n1 | Caco-2 | MTT | – | 72 h | – | IC50 | 970 nM |
| O=C(NO)c1ccc(CNc2nc3cccc(-c4ccc5c(c4)OCO5)n3n2)cc1 | TK-10 | SRB | – | – | – | GI50 | 520 nM |
| O=C1c2ccccc2C(=O)c2c(Oc3ccc(C(=O)C(Cl)Cl)cc3[N+](=O)[O-])cccc21 | NCI-H1650 | MTT | 2.5 µM | – | – | inhibition | 28.7% |
| COc1nc(NCc2cn(-c3ccc(NC(=O)c4ccc(C(F)(F)F)cc4)cc3)nn2)nc(OC)n1 | Caco-2 | MTT | – | 72 h | – | IC50 | 566 nM |
| C[C@@H]1CC[C@@H]([C@@](O)(CNCc2ccccc2)COCc2ccc(F)cc2)[C@H](OCc2ccc(F)cc2)C1 | A2780 | MTT | 30 µM | 72 h | – | inhibition | 98.5% |
| C=C(F)C(=O)N1CCN(c2nc(OC[C@@H]3CCCN3C)nc3c2CCN(c2cccc4cccc(Cl)c24)C3)C[C@@H]1CC#N | HCC44 | ATP luminescence | – | – | – | IC50 | > 10000 nM |
| O=C(O)c1ccccc1Nc1cccc(C(F)(F)F)c1 | NCI-H28 | CCK-8 | – | 72 h | – | GI50 | > 40000 nM |
| C=C(COCc1ccc(OC)cc1)[C@@H]1CC[C@@H](C)C[C@H]1OCc1ccc(OC)cc1 | A2780 | MTT | 30 µM | 72 h | – | inhibition | 27.4% |
| COc1cccc2c1C(=O)c1c(O)c3c(c(O)c1C2=O)C[C@@](O)(C(=O)CO)C[C@@H]3O[C@H]1C[C@H](N)[C@H](O)[C@H](C)O1 | Caco-2 | MTT | 25 µg/mL | 48 h | serum-free | viability | 31.6% |
| C[C@@H]1CC[C@@H]([C@](O)(CNCc2ccc(F)cc2)COCc2ccc(F)cc2)[C@H](OCc2ccc(F)cc2)C1 | A2780 | MTT | 30 µM | 72 h | – | inhibition | 95.3% |
| CC(=O)OCCCOc1ccc(C(=O)C(Cl)Cl)cc1[N+](=O)[O-] | NCI-H1650 | MTT | 2.5 µM | – | – | inhibition | 39.6% |
| COc1ccc(CNC[C@@](C)(O)[C@@H]2CC[C@@H](C)C[C@H]2OCc2ccccc2)cc1 | A2780 | MTT | 10 µM | 72 h | – | inhibition | 42.9% |
| COc1cccc2c1C(=O)c1c(O)c3c(c(O)c1C2=O)C[C@@](O)(C(=O)CO)C[C@@H]3O[C@H]1C[C@H](N)[C@H](O)[C@H](C)O1 | NCI-H1650 | MTT | 2.5 µM | – | – | inhibition | 95.8% |
| C[C@@H]1CC[C@@H]([C@](O)(CNCc2ccccc2)COCc2ccccc2)[C@H](OCc2ccccc2)C1 | A2780 | MTT | 30 µM | 72 h | – | inhibition | 91.1% |
| COc1ccc(NC(=O)c2ccc(-n3cc(CNc4nc(OC)nc(OC)n4)nn3)cc2)cc1 | Caco-2 | MTT | – | 72 h | – | IC50 | 435 nM |
| C=CC(=O)N1CCN(c2nc(=O)n(-c3c(C)ccnc3C(C)C)c3nc(-c4c(O)cccc4F)c(F)cc23)[C@@H](C)C1 | NCI-H2122 | ATP luminescence | – | – | – | IC50 | 90.1 nM |
| COc1nc(NCc2cn(-c3ccc(C(=O)Nc4ccc([N+](=O)[O-])cc4)cc3)nn2)nc(OC)n1 | Caco-2 | MTT | – | 72 h | – | IC50 | 724 nM |
| CC(=O)c1ccc(Oc2ccc(C(=O)C(Cl)Cl)cc2[N+](=O)[O-])cc1 | NCI-H1650 | MTT | 2.5 µM | – | – | inhibition | 96.4% |
| C=CC(=O)NC1CCN(c2ncc3ncnc(Nc4ccc(Oc5ccc6c(c5)ncn6C)c(C)c4)c3n2)CC1 | HCC44 | – | – | – | – | EC50 | 934 nM |
| O=C(c1ccc(Oc2ccc(Br)cc2)c([N+](=O)[O-])c1)C(Cl)Cl | NCI-H1650 | MTT | 2.5 µM | – | – | inhibition | 96.1% |
| C=CC(=O)c1cccnc1Nc1cc(C(F)(F)F)ccc1OCc1ccccc1 | NCI-H28 | CCK-8 | – | 72 h | – | GI50 | 11200 nM |
| C[C@@H]1CC[C@@H]([C@](C)(O)CNCc2ccccc2)[C@H](OCc2ccccc2)C1 | A2780 | MTT | 10 µM | 72 h | – | inhibition | 91.6% |
| O=C(c1ccc(Oc2ccc3oc(=O)ccc3c2)c([N+](=O)[O-])c1)C(Cl)Cl | NCI-H1650 | MTT | 2.5 µM | – | – | inhibition | 96.8% |
| COc1cccc(CNC[C@@](C)(O)[C@@H]2CC[C@@H](C)C[C@H]2OCc2ccccc2)c1 | A2780 | MTT | 10 µM | 72 h | – | inhibition | 32.9% |
| N#Cc1ccc(Oc2ccc(C(=O)C(Cl)Cl)cc2[N+](=O)[O-])cc1 | NCI-H1650 | MTT | 2.5 µM | – | – | inhibition | 87.6% |
